Measurements as given in ChEMBL document CHEMBL4823316, “Synthesis and evaluation of squaramide and thiosquaramide inhibitors of the DNA repair enzyme SNM1A” (Bioorg Med Chem, 2021).
Activity calls are given as the source filed them. No cut-off for these calls is given here.

Target: T1, DNA cross-link repair 1A protein (Homo sapiens, UniProt Q6PJP8)
T1 sequence (Q6PJP8 whole entry): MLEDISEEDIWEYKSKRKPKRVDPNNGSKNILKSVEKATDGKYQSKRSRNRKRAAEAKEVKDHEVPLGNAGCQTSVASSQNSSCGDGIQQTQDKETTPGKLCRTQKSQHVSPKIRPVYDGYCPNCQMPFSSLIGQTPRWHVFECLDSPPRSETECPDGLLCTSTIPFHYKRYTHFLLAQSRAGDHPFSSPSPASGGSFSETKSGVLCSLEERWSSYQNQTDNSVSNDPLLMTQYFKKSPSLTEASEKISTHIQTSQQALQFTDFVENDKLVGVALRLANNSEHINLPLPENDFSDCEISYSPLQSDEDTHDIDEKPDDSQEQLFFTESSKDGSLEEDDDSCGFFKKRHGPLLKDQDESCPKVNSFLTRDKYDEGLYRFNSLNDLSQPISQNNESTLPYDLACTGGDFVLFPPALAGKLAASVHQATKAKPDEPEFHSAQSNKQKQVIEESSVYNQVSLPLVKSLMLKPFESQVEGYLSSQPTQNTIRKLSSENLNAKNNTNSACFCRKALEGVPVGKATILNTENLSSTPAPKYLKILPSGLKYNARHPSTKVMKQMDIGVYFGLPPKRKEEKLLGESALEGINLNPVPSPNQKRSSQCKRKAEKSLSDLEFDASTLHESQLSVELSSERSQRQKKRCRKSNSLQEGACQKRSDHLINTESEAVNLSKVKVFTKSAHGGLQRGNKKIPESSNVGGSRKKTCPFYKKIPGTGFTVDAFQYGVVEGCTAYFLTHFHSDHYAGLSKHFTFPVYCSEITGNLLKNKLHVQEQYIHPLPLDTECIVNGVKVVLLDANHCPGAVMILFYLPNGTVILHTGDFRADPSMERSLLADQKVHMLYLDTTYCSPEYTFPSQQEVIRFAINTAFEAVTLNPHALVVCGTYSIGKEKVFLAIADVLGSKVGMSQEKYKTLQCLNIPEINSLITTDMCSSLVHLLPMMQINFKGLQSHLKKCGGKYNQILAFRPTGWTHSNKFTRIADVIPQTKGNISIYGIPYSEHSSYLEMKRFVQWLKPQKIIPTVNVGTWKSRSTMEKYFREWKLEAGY
Assay: Inhibition of SNM1A (unknown origin) by real time fluorescence assay
Settings: not given
Outline: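 Real-time fluorescence assay of SNM1A exonuclease activity used to derive IC₅₀ from a concentration series. Unmodified thymidine run as control. Error bars from 6 independent repeats.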
In the case of Cc1cn([C@H]2C[C@H](O)[C@@H](CO)O2)c(=O)[nH]c1=O [DOXRIBTIMINE], the IC50 is reported as “Not Active”.

Tested on: not listed separately
Assay: Metal chelating activity assessed as Zn2+-compound complex formation by measuring equilibrium constant measured at 1:1 compound to metal ion ratio by UV-Vis titration based analysis
Settings: not given
Outline: (§1)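 Compounds in MeCN titrated with Zn(ClO₄)₂ and followed by UV–Vis. Binding constants for 1:1, 1:2 and 2:1 ligand–metal species were derived by global non-linear regression, comparing two- and three-species models. Described as qualitative.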
For Cc1cn([C@H]2C[C@H](Nc3c(N(C)O)c(=O)c3=O)[C@@H](CO)O2)c(=O)[nH]c1=O, the Kb was 3 10^4/M.
In the case of Cc1cn([C@H]2C[C@H](Nc3c(O)c(=O)c3=O)[C@@H](CO)O2)c(=O)[nH]c1=O, the Kb is reported as 4 10^4/M.
With CCN(CC)c1c(NC[C@H]2O[C@@H](n3cc(C)c(=O)[nH]c3=O)C[C@@H]2O)c(=S)c1=S the Kb was 6.8 10^5/M.

Tested on: not listed separately
Assay: Metal chelating activity assessed as Zn2+-compound complex formation by measuring equilibrium constant measured at 2:1 compound to metal ion ratio by UV-Vis titration based analysis
Settings: not given
Outline: as §1
In the case of Cc1cn([C@H]2C[C@H](Nc3c(O)c(=O)c3=O)[C@@H](CO)O2)c(=O)[nH]c1=O, the Kb is reported as 3.2 10^6/M.
For CCN(CC)c1c(NC[C@H]2O[C@@H](n3cc(C)c(=O)[nH]c3=O)C[C@@H]2O)c(=S)c1=S, the Kb was 1.2 10^6/M.

Target: T2, DNA cross-link repair 1A protein (Homo sapiens) (UniProt Q6PJP8)
T2 sequence (whole entry): T1 sequence (Q6PJP8 whole entry)
Assay: Inhibition of SNM1A (unknown origin) assessed as reduction in oligonucleotide digestion at 1 mM using 21mer fluorescent oligonucleotide as substrate preincubated for 5 mins followed by substrate addition and measured after 1 hr by PAGE analysis
Settings: time 65.0 min
In the case of Cc1cn([C@H]2C[C@H](Nc3c(N(C)O)c(=O)c3=O)[C@@H](CO)O2)c(=O)[nH]c1=O, the inhibition is reported as “Active”.
For Cc1cn([C@H]2C[C@H](O)[C@@H](CNc3c(O)c(=O)c3=O)O2)c(=O)[nH]c1=O, the inhibition was “inactive”.
With Cc1cn([C@H]2C[C@H](O)[C@H](CNc3c(N[C@H]4C[C@H](n5cc(C)c(=O)[nH]c5=O)O[C@@H]4CO)c(=S)c3=S)O2)c(=O)[nH]c1=O the inhibition was “Active”.
For Cc1cn([C@H]2C[C@H](O)[C@@H](CO)O2)c(=O)[nH]c1=O [DOXRIBTIMINE], the inhibition was “inactive”.
In the case of CCN(CC)c1c(NC[C@H]2O[C@@H](n3cc(C)c(=O)[nH]c3=O)C[C@@H]2O)c(=O)c1=O, the inhibition is reported as “inactive”.
With Cc1cn([C@H]2C[C@H](O)[C@@H](CNc3c(NCCO)c(=O)c3=O)O2)c(=O)[nH]c1=O the inhibition was “inactive”.
With CCN(CC)c1c(N[C@H]2C[C@H](n3cc(C)c(=O)[nH]c3=O)O[C@@H]2CO)c(=S)c1=S the inhibition was “Active”.
In the case of CN(O)c1c(N[C@H]2[C@@H](O)[C@H](n3ccc(=O)[nH]c3=O)O[C@@H]2CO)c(=O)c1=O, the inhibition is reported as “Active”.
With CCOc1c(NC[C@H]2O[C@@H](n3cc(C)c(=O)[nH]c3=O)C[C@@H]2O)c(=O)c1=O the inhibition was “inactive”.
With Cc1cn([C@H]2C[C@H](O)[C@@H](CNc3c(Nc4ccccc4O)c(=O)c3=O)O2)c(=O)[nH]c1=O the inhibition was “inactive”.

Tested on: not listed separately
Assay: Metal chelating activity assessed as Zn2+-compound complex formation by measuring equilibrium constant measured at 1:2 compound to metal ion ratio by UV-Vis titration based analysis
Settings: not given
Outline: as §1
In the case of Cc1cn([C@H]2C[C@H](Nc3c(N(C)O)c(=O)c3=O)[C@@H](CO)O2)c(=O)[nH]c1=O, the Kb is reported as 6.6 10^1/M.
In the case of CCN(CC)c1c(NC[C@H]2O[C@@H](n3cc(C)c(=O)[nH]c3=O)C[C@@H]2O)c(=S)c1=S, the Kb is reported as 1.7 10^2/M.

Target: T2, DNA cross-link repair 1A protein (Homo sapiens)
Assay: Inhibition of SNM1A (unknown origin) assessed as reduction in oligonucleotide digestion at 333 uM using 21mer fluorescent oligonucleotide as substrate preincubated for 5 mins followed by substrate addition and measured after 1 hr by PAGE analysis
Settings: time 65.0 min
In the case of Cc1cn([C@H]2C[C@H](Nc3c(N(C)O)c(=O)c3=O)[C@@H](CO)O2)c(=O)[nH]c1=O, the inhibition is reported as “Active”.
